The results in this text go back to ChEMBL document CHEMBL2407089, “Microwave-assisted synthesis of some new pyrazolopyridines and their antioxidant, antitumor and antimicrobial activities” (Eur J Med Chem, 2013).

In general, IC50 refers to the concentration that gives 50% inhibition. A low value points to higher potency. One may read the EC50 as the midpoint of the concentration-response curve.

Molecules are shown by their SMILES. In brackets after ≈: the same amount, converted by molar mass. Activity calls are given as the source filed them. The rule behind the calls is not given here.

For one experiment, the system named is MCF7. As to the kind of experiment: Cytotoxicity against human MCF7 cells by SRB assay. It counts as functional, cell-based. On the technique in general: In SRB staining, fixed cells bind dye roughly in proportion to their protein.
The subject of the next experiment is HepG2. As to the kind of experiment: Cytotoxicity against human HepG2 cells by SRB assay. It is filed as functional, cell-based.
The test system of experiment [1] is Radical scavenging activity. As to the kind of experiment: Antioxidant activity assessed as DPPH free radical scavenging activity at 50 ug after 30 mins by spectrophotometry. It counts as functional. Put shortly: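 Each sample (50 μg) dissolved in 1 ml DMSO; 250 μl added to 1 ml DPPH in DMSO (6 mg/50 ml), brought to 3 ml with DMSO. DMSO served as control. Vortexed, kept 30 min in the dark at room temperature, and absorbance read at 517 nm. Scavenging % = [1 − (A sample/A control)] × 100.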
(In general: Loss of DPPH colour is used to gauge radical scavenging.)

The subject of experiment [2] is Radical scavenging activity. As to the kind of experiment: Antioxidant activity assessed as DPPH free radical scavenging activity after 30 mins by spectrophotometry. It is filed as functional. In a few lines: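 EC50, the amount giving half-maximal scavenging, was taken from serial dilutions (5–50 μg/ml) in DMSO run against DPPH in DMSO (6 mg/50 ml stock) to a 3 ml total. Incubated 30 min in the dark at room temperature, with a DMSO control and A517 read-out. Scavenging % = [1 − (A sample/A control)] × 100.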

The next experiment deals with Penicillium expansum. As to the kind of experiment: Antifungal activity against Penicillium expansum assessed as diameter of inhibition zone at 10 mg/ml after 24 hrs by cut-plug method. It counts as functional. The settings on record: for zone of inhibition at 10000 µg/mL: read-out: DIZ. In a few lines:
(§1)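 Bacteria were maintained on nutrient agar and fungi on Sabouraud agar slopes. Testing used the cut-plug technique on nutrient agar, incubated at 30°C for 24 h, and inhibition zone diameters were measured in mm.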

For the next experiment, the system named is Fusarium oxysporum. As to the kind of experiment: Antifungal activity against Fusarium oxysporum assessed as diameter of inhibition zone at 10 mg/ml after 24 hrs by cut-plug method. It is filed as functional. In a few lines: as §1
A further experiment relates to Serratia. As to the kind of experiment: Antimicrobial activity against Serratia assessed as diameter of inhibition zone at 10 mg/ml after 24 hrs by cut-plug method. It is filed as functional. The conditions noted are these: read-out: DIZ. Put shortly:
as §1

The next experiment deals with Enterobacter cloacae. Description: Antimicrobial activity against Enterobacter cloaca assessed as diameter of inhibition zone at 10 mg/ml after 24 hrs by cut-plug method. It counts as functional. The conditions noted are these: read-out: DIZ. In a few lines: as §1
The next experiment has as its system Escherichia coli. As to the kind of experiment: Antimicrobial activity against Escherichia coli assessed as diameter of inhibition zone at 10 mg/ml after 24 hrs by cut-plug method. It counts as functional. The settings on record: read-out: DIZ. Put shortly:
as §1

In the next experiment the test system is Bacillus. As to the kind of experiment: Antimicrobial activity against Bacillus assessed as diameter of inhibition zone at 10 mg/ml after 24 hrs by cut-plug method. It is filed as functional. In a few lines: as §1

Take `CCOC(=O)c1cc2c(-c3cccnc3)nn(-c3ccccc3)c2nc1-c1cccnc1`: the IC50 was 6.9 µg/mL (≈ 16.4 µM) with MCF7 and 3.75 µg/mL (≈ 8.9 µM) in the experiment with HepG2. Further, the result in experiment [1] was inactive.

For `O=C1O[C@H]([C@@H](O)CO)C(O)=C1O` [ASCORBIC ACID], the half-maximal effective concentration (EC50) in [2] was determined as 3.22 µg/mL (≈ 18.3 µM). For the same molecule, the Activity in experiment [1] is 82.8%.

`Cc1ccc(-c2cc3ncc4c(-c5cccnc5)nn(-c5ccccc5)c4n3n2)cc1`: the half-maximal inhibitory concentration (IC50) in the experiment with MCF7 is 10.5 µg/mL (≈ 26.1 µM); in the experiment with HepG2 it was 12.9 µg/mL (≈ 32.1 µM). For the same molecule, the EC50 in [2] amounted to 53.76 µg/mL (≈ 134 µM). Also, the Activity in experiment [1] came out at 39.6%.

For `Clc1ccc(-c2cc3ncc4c(-c5cccnc5)nn(-c5ccccc5)c4n3n2)cc1`, the figures for the IC50 in the experiment with MCF7 and in the experiment with HepG2 were 14.7 µg/mL (≈ 34.8 µM) and 16.2 µg/mL (≈ 38.3 µM), respectively. Further, in experiment [2], the concentration giving a half-maximal response (EC50) was 80.5 µg/mL (≈ 190 µM). For the same molecule, the Activity in experiment [1] worked out at 29.4%.

Consider `O=C(c1ccc(Cl)cc1)c1cc2c(-c3cccnc3)nn(-c3ccccc3)c2[nH]c1=O`, for which the “diameter of the inhibition zone (DIZ)” value with Penicillium expansum, with Fusarium oxysporum and in the experiment on Bacillus was “inactive” each time. Further, the results for the zone of inhibition at 10000 µg/mL with Serratia, in the experiment with Enterobacter cloacae and in the experiment with Escherichia coli were 17 mm, 19 mm and 19 mm, respectively. In addition, the half-inhibitory concentration (IC50) in the experiment with MCF7 turned out to be 6.45 µg/mL (≈ 15.1 µM); in the experiment on HepG2, 9 µg/mL (≈ 21.1 µM). Further, the EC50 in [2] turned out to be 8.97 µg/mL (≈ 21 µM). Also, the Activity in experiment [1] was 63.6%.

In the case of `COc1cccc2c1C(=O)c1c(O)c3c(c(O)c1C2=O)C[C@@](O)(C(=O)CO)C[C@@H]3O[C@H]1C[C@H](N)[C@H](O)[C@H](C)O1` [DOXORUBICIN], the IC50 with HepG2 was 3.1 µg/mL (≈ 5.7 µM).

For the molecule `N#Cc1cc2c(-c3cccnc3)nn(-c3ccccc3)c2[nH]c1=O`, the figures for the half-inhibitory concentration (IC50) in the experiment on MCF7 and in the experiment with HepG2 were 3 µg/mL (≈ 9.57 µM) and 3.3 µg/mL (≈ 10.5 µM), respectively. In addition, the half-maximal effective concentration (EC50) in [2] was more than 100 µg/mL. For the same molecule, the Activity in experiment [1] is 1.14%.

For `O=C(N[C@H](CO)[C@H](O)c1ccc([N+](=O)[O-])cc1)C(Cl)Cl` [CHLORAMPHENICOL], the zone of inhibition at 10000 µg/mL turned out to be 10 mm in the experiment on Penicillium expansum; 12 mm in the experiment with Fusarium oxysporum (read-out: DIZ); 25.8 mm in the experiment with Serratia; 17 mm in the experiment with Enterobacter cloacae; 18 mm in the experiment with Escherichia coli; 21 mm in the experiment with Bacillus (read-out: DIZ).

Take `N#Cc1cc2c(-c3cccnc3)nn(-c3ccccc3)c2[nH]c1=S`: the concentration for half-maximal inhibition (IC50) with MCF7 was 2.7 µg/mL (≈ 8.2 µM); with HepG2, 3.9 µg/mL (≈ 11.8 µM). The EC50 in experiment [2] was 92.85 µg/mL (≈ 282 µM). The Activity in [1] was found to be 17%.

On to `Cc1ccc(C(=O)c2cc3c(-c4cccnc4)nn(-c4ccccc4)c3[nH]c2=O)cc1`, for which the zone of inhibition at 10000 µg/mL in the experiment on Penicillium expansum is 10 mm; with Serratia, 17 mm; with Enterobacter cloacae, 12.5 mm; with Escherichia coli, 17 mm. Moreover, the “diameter of the inhibition zone (DIZ)” value in the experiment with Fusarium oxysporum and with Bacillus was “inactive” throughout. Moreover, the IC50 was found to be 9.9 µg/mL (≈ 24.4 µM) in the experiment with MCF7 and 8.85 µg/mL (≈ 21.8 µM) with HepG2. The EC50 in [2] was found to be 54.76 µg/mL (≈ 135 µM). Also, the Activity in experiment [1] came out at 38.9%.

For the molecule `O=C(c1ccc(F)cc1)c1cc2c(-c3cccnc3)nn(-c3ccccc3)c2[nH]c1=O`, the “diameter of the inhibition zone (DIZ)” value in the experiment on Penicillium expansum, in the experiment on Fusarium oxysporum and with Bacillus was “inactive” each time. In addition, the zone of inhibition at 10000 µg/mL worked out at 17.5 mm in the experiment on Serratia, 21 mm in the experiment with Enterobacter cloacae and 15 mm with Escherichia coli. In addition, the figures for the half-inhibitory concentration (IC50) in the experiment on MCF7 and with HepG2 were 8.7 µg/mL (≈ 21.2 µM) and 7.8 µg/mL (≈ 19 µM), respectively. The EC50 in experiment [2] came out at 4.21 µg/mL (≈ 10.3 µM). Moreover, the Activity in [1] came to 72.3%.

As to `O=C(c1cccnc1)c1cc2c(-c3cccnc3)nn(-c3ccccc3)c2[nH]c1=O`, the “diameter of the inhibition zone (DIZ)” value in the experiment with Penicillium expansum, in the experiment on Fusarium oxysporum and in the experiment with Bacillus was “inactive” each time. Besides, the figures for the zone of inhibition at 10000 µg/mL with Serratia, in the experiment on Enterobacter cloacae and with Escherichia coli were 12.5 mm, 11.5 mm and 10.5 mm, respectively. The half-maximal inhibitory concentration (IC50) is 10.1 µg/mL (≈ 25.7 µM) in the experiment with MCF7 and 11 µg/mL (≈ 28 µM) in the experiment on HepG2. Moreover, the EC50 in [2] came out at 38.64 µg/mL (≈ 98.2 µM). The Activity in experiment [1] amounted to 36%.

Regarding `c1ccc(-c2cc3ncc4c(-c5cccnc5)nn(-c5ccccc5)c4n3n2)cc1`, the IC50 in the experiment on MCF7 worked out at 15.9 µg/mL (≈ 40.9 µM); in the experiment with HepG2, 17.3 µg/mL (≈ 44.5 µM). In experiment [2], the EC50 is more than 100 µg/mL. In addition, the Activity in experiment [1] came out at 9.47%.
